Assay results reported in ChEMBL document CHEMBL1811846, “Synthesis and biological activity of naphthyl-substituted (B-ring) benzophenone derivatives as novel non-nucleoside HIV-1 reverse transcriptase inhibitors” (Bioorg Med Chem, 2011).

Legend:
[1] = system: Human immunodeficiency virus 1; test: Antiviral activity against wild-type HIV1 3B infected in human C8166 cells assessed as protection against virus-induced cytopathogenicity after 3 days by measuring syncytia under inverted microscope; type: functional, organism-based; conditions: Human immunodeficiency virus 1, 3B, C8166, 72 h
In short: (§1)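 C8166 cells at 4 × 10⁵/mL infected at M.O.I. 0.06 in the presence of serial compound concentrations, with AZT and GW678248 as drug controls. After 3 days of culture, syncytia (multinucleated giant cells) counted under an inverted microscope. EC₅₀ is the concentration blocking syncytium formation by 50%.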

[2] = Cytotoxicity against human C8166 cells by MTT colorimetric assay; type: cell-based
In short: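 Uninfected C8166 cells exposed to compounds; viability read by MTT colorimetric assay at absorbance 570/630 nm. CC₅₀ is the concentration reducing viability by 50%.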

[3] = system: Human immunodeficiency virus 1; test: Antiviral activity against HIV1 A17 expressing reverse transcriptase K103N/Y181C double mutant infected in human C8166 cells assessed as protection against virus-induced cytopathogenicity after 3 days by measuring syncytia under inverted microscope; type: functional, organism-based; conditions: Human immunodeficiency virus 1, A17, C8166, 72 h
In short: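 C8166 cells (4 × 10⁵/mL) infected with HIV-1 A17 at MOI 0.06 in the presence of various compound concentrations. AZT and GW678248 served as drug controls. After 3 days of culture, syncytia (multinucleated giant cells) were scored under an inverted microscope. EC₅₀ was calculated as the concentration blocking syncytium formation by 50%.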

[4] = Selectivity index, ratio of CC50 for human C8166 cells to EC50 for HIV1 3B infected in human C8166 cells; type: toxicity, cell-based; conditions: HIV-1 3B infected C8166 cells, read-out: Ratio CC50/EC50
In short: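 Calculated as CC₅₀ (MTT viability of uninfected C8166 cells) divided by EC₅₀ against HIV-1 IIIB (syncytium scoring in C8166 cells, M.O.I. 0.06, 3 days).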

[5] = system: Human immunodeficiency virus 2; test: Antiviral activity against HIV-2 ROD infected in human C8166 cells assessed as protection against viral cytopathogenicity after 3 days by measuring syncytia under inverted microscope; type: functional, organism-based; conditions: Human immunodeficiency virus 2, ISOLATE ROD, C8166, 72 h; in short: as §1

SMILES | EC50 [1] [µM] | CC50 [2] [µM] | EC50 [3] [µM] | selectivity ratio [4] | EC50 [5] [µM]
Cc1cc(S(N)(=O)=O)ccc1NC(=O)COc1ccc2ccccc2c1C(=O)c1ccccc1 | 0.0527 | 33.8 | 9.6 | 642 | –
Cc1cccc(C(=O)c2c(OCC(=O)Nc3ccc(S(N)(=O)=O)cc3C)ccc3ccccc23)c1 | 0.0135 | 40.4 | 2.4 | 2990 | 28.3
Cc1cc(S(N)(=O)=O)ccc1NC(=O)COc1ccc2ccccc2c1C(=O)c1cccc(Cl)c1 | 0.0338 | 37.4 | 9.5 | 1110 | 34.5
Cc1cc(C)cc(C(=O)c2c(OCC(=O)Nc3ccc(S(N)(=O)=O)cc3C)ccc3ccccc23)c1 | 0.0078 | 39.1 | 8.4 | 5040 | 45.4
Cc1ccc(C)c(C(=O)c2c(OCC(=O)Nc3ccc(S(N)(=O)=O)cc3C)ccc3ccccc23)c1 | 0.0116 | 47.5 | 7.6 | 4090 | 30.3
Cc1ccc(C(=O)c2c(OCC(=O)Nc3ccc(S(N)(=O)=O)cc3C)ccc3ccccc23)c(C)c1 | 0.139 | 25.5 | 7.9 | 183 | –
Cc1ccc(C(=O)c2c(OCC(=O)Nc3ccc(S(N)(=O)=O)cc3C)ccc3ccccc23)cc1C | 0.609 | 33 | 12.3 | 54.2 | –
Cc1cc(S(N)(=O)=O)ccc1NC(=O)COc1ccc2ccccc2c1C(=O)c1cc(Cl)cc(Br)c1 | 0.0271 | 36.6 | 7.5 | 1350 | –
Cc1cc(S(N)(=O)=O)ccc1NC(=O)COc1ccc2ccccc2c1C(=O)c1cc(Cl)cc(C#N)c1 | 0.0048 | 49.4 | 2.1 | 10300 | 23.6
Cc1cc(S(N)(=O)=O)ccc1NC(=O)COc1ccc2cc(Br)ccc2c1C(=O)c1ccccc1 | 4.61 | 29.2 | 25.8 | 6.3 | 27.7
Cc1cccc(C(=O)c2c(OCC(=O)Nc3ccc(S(N)(=O)=O)cc3C)ccc3cc(Br)ccc23)c1 | 2.3 | 6.8 | 3.4 | 2.9 | –
Cc1cc(S(N)(=O)=O)ccc1NC(=O)COc1ccc2cc(Br)ccc2c1C(=O)c1cccc(Cl)c1 | 1.67 | 6.8 | 3.9 | 4.1 | –
Cc1cc(S(N)(=O)=O)ccc1NC(=O)COc1ccc2cc(Br)ccc2c1C(=O)c1cccc(F)c1 | 9.17 | 24.5 | 9.7 | 2.7 | 6
Cc1cc(C)cc(C(=O)c2c(OCC(=O)Nc3ccc(S(N)(=O)=O)cc3C)ccc3cc(Br)ccc23)c1 | 4.42 | 31 | 7.8 | 7 | 29.8
Cc1ccc(C(=O)c2c(OCC(=O)Nc3ccc(S(N)(=O)=O)cc3C)ccc3cc(Br)ccc23)c(C)c1 | 23.6 | 61.4 | 33.1 | 2.6 | –
Cc1ccc(C)c(C(=O)c2c(OCC(=O)Nc3ccc(S(N)(=O)=O)cc3C)ccc3cc(Br)ccc23)c1 | 2.64 | 14 | 20.7 | 5.3 | –
Cc1ccc(C(=O)c2c(OCC(=O)Nc3ccc(S(N)(=O)=O)cc3C)ccc3cc(Br)ccc23)cc1C | 31.9 | 85.2 | 28.2 | 2.7 | –
Cc1cc(S(N)(=O)=O)ccc1NC(=O)COc1ccc2cc(Br)ccc2c1C(=O)c1cc(Cl)cc(Br)c1 | 7.57 | 28.5 | 10.2 | 3.8 | 11.1
Cc1cccc(C(=O)c2c(OCC(=O)Nc3ccc(S(N)(=O)=O)cc3C)ccc3cc(C#N)ccc23)c1 | 0.791 | 15.2 | 10.4 | 19.2 | –
Cc1cc(S(N)(=O)=O)ccc1NC(=O)COc1ccc2cc(C#N)ccc2c1C(=O)c1cccc(Cl)c1 | 2.05 | > 374 | 20.6 | > 183 | –
Cc1ccc(C(=O)c2c(OCC(=O)Nc3ccc(S(N)(=O)=O)cc3C)ccc3cc(C#N)ccc23)cc1C | 86.3 | > 379 | 97.3 | > 4.4 | –
Cc1cc(C)cc(C(=O)c2c(OCC(=O)Nc3ccc(S(N)(=O)=O)cc3C)ccc3cc(C#N)ccc23)c1 | 1.78 | 128 | 16.3 | 72 | –
Cc1cc(S(N)(=O)=O)ccc1NC(=O)COc1ccc(Cl)cc1C(=O)c1cc(Cl)cc(C#N)c1 | – | > 387 | 0.0014 | > 563000 | 2.1
Cc1cn([C@H]2C[C@H](N=[N+]=[N-])[C@@H](CO)O2)c(=O)[nH]c1=O [ZIDOVUDINE] | – | 5400 | 0.023 | 422000 | 0.039
